Bioassay records: PubChem, The Scripps Research Institute Molecular Screening Center
PAD4 FP inh: human PAD4 inhibitors, primary screen, biochemical, fluorescence polarization, 1536-well format; Protein-arginine deiminase type-4 (Homo sapiens), Q9UM07; recombinant PAD4, RCA probe fluorescence polarization; inhibition, % at 6.36 µM; actives 0.41% (n = 330,000); AID 485272, 2010;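 active means percent inhibition above a cutoff equal to the mean of all tested compounds plus 3 SD, cut at about 15% in these data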;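 further: 0% = PAD4 with RCA probe and DMSO and 100% = probe without PAD4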
CTSL1 counter: Fasciola hepatica cathepsin L1 inhibitors, primary screen, counter-screen for PFM18AAP inhibitor project, biochemical, QFRET, fluorogenic peptide substrate; recombinant F. hepatica cathepsin L1, Z-Leu-Arg-MCA fluorescence; inhibition, % at 5.96 µM; actives 0.49% (n = 300,000); AID 1906, 2009;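 active means inhibition above the mean of all tested compounds plus 3 SD, set per screening campaign, cut at about 17% in these data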;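 further: 0% = plate median of test compound wells and 100% = 1 µM Z-Phe-Ala-diazomethylketone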
TDP2 absorb: human TDP2 enzyme inhibitors, primary screen, biochemical, epi absorbance, recombinant enzyme; Tyrosyl-DNA phosphodiesterase 2 (Homo sapiens), O95551; T5PNP hydrolysis, p-nitrophenol absorbance 415 nm; inhibition, % at 12.8 µM; actives 0.34% (n = 370,000);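 active means inhibition above the mean of all tested compounds plus 3 SD, set per campaign, cut at about 25% in these data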;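 further: 0% = DMSO with enzyme and 100% = buffer with substrate but no TDP2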
Target sequence (O95551 whole entry, looked up): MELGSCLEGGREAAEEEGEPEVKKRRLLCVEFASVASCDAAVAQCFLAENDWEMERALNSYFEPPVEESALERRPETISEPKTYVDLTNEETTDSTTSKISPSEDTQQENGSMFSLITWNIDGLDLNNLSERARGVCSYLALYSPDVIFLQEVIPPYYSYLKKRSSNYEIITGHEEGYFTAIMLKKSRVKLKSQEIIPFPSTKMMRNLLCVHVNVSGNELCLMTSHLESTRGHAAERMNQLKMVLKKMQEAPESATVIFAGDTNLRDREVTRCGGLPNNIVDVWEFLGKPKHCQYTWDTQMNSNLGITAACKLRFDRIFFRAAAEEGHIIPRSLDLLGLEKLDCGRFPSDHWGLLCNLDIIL
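Read-out basis: percent inhibition. System: recombinant human TDP2. Buffer or medium: Mg2+-containing Tris-HCl buffer, pH 7.5. Repeats: single replicate. Timing: reaction 2 h, 37 °C. Benchmarks: high control without enzyme, low control DMSO plus TDP2. Probe or stimulus: 5 mM T5PNP. Doses: 12.8 µM only. Measured by: epi absorbance of p-nitrophenol freed from T5PNP by hydrolysis.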
GSTO1 inh: inhibitors of recombinant GSTO1, primary screen, counter-screen for RBBP9 inhibitor project, biochemical, fluorescence polarization. Glutathione S-transferase omega-1 (Homo sapiens), P78417. activity-based probe fluorescence polarization. inhibition, % at 5.96 µM. actives 1.1% (n = 300,000). AID 1974, 2009;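 active means inhibition above the campaign mean inhibition plus 3 SD, cut at about 35% in these data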;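 further: 0% = GSTO1-1 with DMSO and 100% = wells lacking GSTO1-1 enzyme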
Target sequence (P78417 whole entry, looked up): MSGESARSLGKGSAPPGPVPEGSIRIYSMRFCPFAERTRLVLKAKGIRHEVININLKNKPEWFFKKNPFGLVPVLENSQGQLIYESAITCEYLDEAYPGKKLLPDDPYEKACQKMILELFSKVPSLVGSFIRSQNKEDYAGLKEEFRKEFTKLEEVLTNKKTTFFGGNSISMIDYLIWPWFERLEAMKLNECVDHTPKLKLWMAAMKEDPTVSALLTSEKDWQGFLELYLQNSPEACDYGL
PRMT1 inh: PRMT1 methyltransferase inhibitors, primary screen, biochemical, fluorescence polarization | actives 1.3% (n = 370,000) | recombinant PRMT1, activity-based probe fluorescence polarization | inhibition, % at 2.79 µM;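 active means inhibition above about 21% made by adding two undisclosed values, limit read from the data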
TDP2 confirm: human TDP2 enzyme inhibitors, retest, confirmation, biochemical, epi absorbance, recombinant enzyme. shares compounds with TDP2 absorb. absorbance read-out. inhibition, % at 12.8 µM. actives 22% (n = 1,100). AID 743263, 2014; in the data active means inhibition above about 25%;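 further: 0% = vehicle with enzyme and 100% = no enzyme buffer only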
An asterisk follows results filed as active; / = no result given. This is a sample that favours compounds with a hit; in the whole collection about 2.5% have one here.

SMILES	PAD4 FP inh	CTSL1 counter	TDP2 absorb	GSTO1 inh	PRMT1 inh	TDP2 confirm
CC(C)(Sc1cc(C(C)(C)C)c(O)c(C(C)(C)C)c1)Sc1cc(C(C)(C)C)c(O)c(C(C)(C)C)c1	-1	6	0	8	-6	/
Cc1ccc(NC(=O)c2cccc3c2-c2ccccc2C3=O)c(C)c1	/	/	6	/	0	/
CCOc1ccc(CCNC(=O)C2CC(=O)N(CCc3ccc(OC)c(OC)c3)C2)cc1OCC (centres undefined)	2	-3	25*	-14	-1	2
CC(C)(C)[C@@H]1CCC(=O)N(CC[C@H](Sc2ccccc2)c2ccccc2)CC1	-5	0	7	2	-2	/
Cc1ccc(C2C(C#N)=C(N)Oc3n[nH]c(-c4cccs4)c32)s1 (centres undefined)	9	2	34*	17	3	0
CCO[C@H]1OC(C(=O)N2CCN(Cc3ccc4c(c3)OCO4)CC2)=C[C@@H](c2cn(C(C)=O)c3ccccc23)[C@@H]1CCCO	-3	1	-4	-3	0	/
COc1ccc(CNc2nc3nc(-c4ccccc4)cc(=O)n3[nH]2)cc1OC	-1	0	33*	-9	5	7
Cc1c(Cl)cnc(NC(=O)COC(=O)c2ccc([N+](=O)[O-])s2)c1Cl	-2	59*	37*	30	11	22
COc1ccc2nc(/N=C/c3c(C)[nH]n(-c4ccc(C)cc4)c3=O)sc2c1	-13	2	31*	17	0	14
Cc1cc(=O)[nH]c(SCC(=O)Nc2cccc(Cl)c2F)n1	/	/	-3	/	-2	/
COc1ccc(OC)c(CCNC(=O)CN2C(=O)CCSc3ccccc32)c1	4	-4	26*	2	4	2
Cc1cc(Cl)c2oc(C(=O)N3CCN(C(=O)c4ccco4)CC3)c(C)c2c1	-4	1	31*	5	-3	-1
C/C(CC(=O)Nc1cc(Cl)ccc1Cl)=N\NC(N)=S	3	8	4	0	4	/
N#CC1=C(N)Oc2n[nH]c(-c3cccnc3)c2C1c1cc(F)ccc1F (centres undefined)	2	3	52*	11	4	-12
CCc1cc(SC#N)cc(C)c1N	3	-3	32*	0	3	5
O=C(Nc1ccc2ccccc2c1)NC1CCCCN(Cc2cccc(Cl)c2)C1=O (centres undefined)	/	/	4	/	2	/
S=C(c1ccc(Cl)cc1)N1CCN(Cc2ccccc2)CC1	-3	-4	0	5	1	/
O=C(OCc1cn(Cc2cccc(C(F)(F)F)c2)nn1)N1CCOCC1	/	/	5	/	0	/
CC(C)Cn1c(N)c(C(=O)NCC2CCCO2)c2nc3ccccc3nc21 (centres undefined)	-11	3	8	29	-1	/
O=C(COC(=O)c1ccc([N+](=O)[O-])o1)NCc1ccccc1	-12	/	0	/	4	/
CC1=NN(c2ccccc2)C(=O)C1N=Nc1ccc(N)cc1 (centres undefined)	-10	0	29*	22	3	-1
O=C(O)Cc1ccc(N2N=C(c3ccccc3)CC2=O)cc1	/	/	71*	/	6	5
COC(=O)[C@]12C[C@H](CC(=O)N3CCCC3)C(=O)N(Cc3ccc(Cl)cc3Cl)C1=C[C@H](COCc1ccccc1)O[C@@H]2C	/	/	3	/	6	/
CC(=O)Nc1ccc(CN2CCCN(C)CC2)cc1	-3	-1	27*	1	-3	-2
Cc1nc(N2CCCCC2C)c2nnn(Cc3ccccc3)c2n1 (centres undefined)	/	/	-1	/	-4	/
SMILES	PAD4 FP inh	CTSL1 counter	TDP2 absorb	GSTO1 inh	PRMT1 inh	TDP2 confirm
CCOC(=O)c1sc(NC(=O)CSc2nnnn2-c2ccccc2)nc1C	-2	2	9	-6	0	/
O=C(c1cc(COc2cccc3cnccc23)on1)N1CCC(c2ccccc2Cl)C1 (centres undefined)	-3	1	25*	-3	0	0
Clc1ccccc1N=Nc1ccccn1	/	/	42*	/	63*	27*
Cc1ccc(C(=O)NC2(O)C(=O)c3ccccc3C2=O)cc1C	9	58*	73*	75*	1	75*
Cc1ccc(NS(=O)(=O)c2cccc(C(=O)NC3CCN(Cc4ccccc4)CC3)c2)cc1	/	/	-6	/	-3	/
CCN(CC)c1cc(Cl)c2nonc2c1N	-3	0	33*	4	1	9
O=C(Nc1c(-c2ccc3c(c2)OCO3)[nH][nH]c1=O)c1ccccc1	/	/	68*	/	0	71*
Clc1ccc(-c2cc3ccccc3[nH]2)cc1	3	0	-5	4	0	/
COc1ccc(OC)c(/C=C/c2ccc3cccc(O)c3n2)c1	-8	0	-11	16	3	/
CCC(CO)Oc1cc(NC(=O)c2cccc(OC)c2)c2ncn(C(C)C)c2c1 (centres undefined)	-1	/	26*	/	-1	31*
O=C1NC(=O)C(=Cc2ccccc2[N+](=O)[O-])S1	/	/	25*	/	9	44*
O=C1CCC2(CCC(c3ccccc3)CC2)N1CCO (centres undefined)	/	/	4	/	-5	/
Cc1cccc(-n2c3nc(=O)[nH]c(=O)c-3cc3cc([N+](=O)[O-])ccc32)c1	1	7	54*	-14	2	47*
COc1ccc(N2C(=O)CC(Nc3ccc(N4CCOCC4)cc3)C2=O)c(OC)c1 (centres undefined)	10	2	25*	17	14	7
COc1ccc(-n2c(N)c(C(=O)NCc3ccco3)c3nc4ccccc4nc32)cc1	-6	3	27*	13	8	3
CCCCNC(=O)C[C@H]1C[C@@]2(C(=O)OC)C(=C[C@H](COCc3ccccc3)O[C@@H]2C)N(Cc2ccco2)C1=O	/	/	9	/	-3	/
NCCc1nnc(SCC(=O)Nc2ccc(Br)cc2)o1	-3	1	4	3	9	/
COC(=O)c1cccc(-n2nnnc2SCC(=O)Nc2nc3c(s2)CCCC3)c1	-2	-4	48*	-1	0	-2
CCOC(=O)C1=C(C)c2ccccc2OC1(C(=O)OCC)C(C)C (centres undefined)	-1	/	-1	/	-1	/
CCOc1ccc(NC2=CC(=O)C(=O)c3ccccc32)cc1	/	/	32*	/	2	40*
O=C1C(=C(I)I)c2ccccc2-c2ccccc21	/	/	98*	/	12	88*
CCOc1ccc2c(c1)C(C)=CC(C)(C)N2	-7	/	26*	/	13	-2
COCCCN1C(=O)[C@H](CC(=O)N2CCCCC2)[C@]2(C(=O)OC)CCCCC=C12	/	/	2	/	1	/
